The structures appear in SMILES notation. Calls of active or inactive are those of the source. No cut-off for these calls is given here.

This passage reports Activity results from ChEMBL document CHEMBL1137341, “Small-molecule inhibitors of histone acetyltransferase activity: identification and biological properties” (2006).

The subject of experiment [1] is Saccharomyces cerevisiae. Kind of experiment: Inhibition of Saccharomyces cerevisiae growth at 0.6 mM. Type of experiment: functional, organism-based. A digest of the protocol: (§1)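 Yeast strains (wild-type MK839, F221A and E173H GCN5 catalytic mutants, spt20∆) grown at 28 °C with 0.6 mM compound; ten-fold serial dilutions of liquid culture spotted on solid medium. Growth estimated by optical density as arbitrary units.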

For experiment [2], the target named is Histone acetyltransferase GCN5 (Saccharomyces cerevisiae S288c) (UniProt Q03330). Nature of the experiment: Inhibition of Saccharomyces cerevisiae GCN5 at 0.6 mM. A digest of the protocol: as §1
The subject of experiment [3] is Saccharomyces cerevisiae. Kind of experiment: Inhibition of Saccharomyces cerevisiae H3 histone acetylation at 1.5 mM. Type of experiment: functional, organism-based. A digest of the protocol: (§2)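 Wild-type S. cerevisiae grown 16 h in YPD at 28 °C with 0.6, 1 or 1.5 mM compound; gcn5∆ strain run in parallel. Alkaline protein extraction, 15% SDS-PAGE, Western blot with anti-acetyl-H3 and anti-H3 antibodies, ECL detection.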

Experiment [4] concerns U-937. Kind of experiment: Inhibition of alpha-tubulin acetylation in human U937 cells at 2.5 mM. It is filed as functional, cell-based. A digest of the protocol:
(§3)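 U937 cells pretreated 2 h with 5 µM SAHA, washed, then incubated 4 h with vehicle or compound at 2.5 mM. Western blot for acetylated histone H3 and acetylated α-tubulin (50 µg protein on 10% gels, normalized to total ERKs).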

For experiment [5], the system named is U-937. Kind of experiment: Effect on granulocytic differentiation in human U937 cells measured as CD11c expression level at 1 mM after 30 hrs. It is filed as functional. A digest of the protocol: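 U937 cells (RPMI, 10% FBS, 200 000 cells/mL) exposed 30 h to 1 mM. Stained with PE-conjugated CD11c, 30 min at 4 °C in the dark; PE mouse IgG1 as staining control; propidium iodide 0.25 µg/mL added and PI-positive cells excluded. Reported as percent CD11c-positive cells by FACS.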

Experiment [6] concerns Saccharomyces cerevisiae. Nature of the experiment: Inhibition of GCN5-independent GAL10-CYC1-LacZ reporter gene transcription measured as level of beta-galactosidase activity in Saccharomyces cerevisiae under galactose induction. Background: A reporter such as luciferase makes a cellular process visible.
The test system of experiment [7] is U-937. Kind of experiment: Inhibition of HAT in human U937 cells at 500 uM. Also on record: scale not given: the % may be the effect or the level left. It is filed as functional. The essentials: (§4)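 Indirect ELISA for acetylated histone H3 using 10 µg U937 nuclear extract per well as HAT source; 90 min incubation with compound (25, 50 or 500 µM) or DMSO control. Acetylated H3 peptide standard curve; expressed as % inhibition relative to untreated extract (100%).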

For experiment [8], the target named is Histone acetyltransferase GCN5 (Saccharomyces cerevisiae S288c) (UniProt Q03330). Kind of experiment: Inhibition of GCN5-dependent HIS3-LacZ reporter gene transcription measured as level of beta-galactosidase activity in Saccharomyces cerevisiae. Type of experiment: functional. The essentials: (§5)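 Yeast reporter strains: HIS3-LacZ (yPO14) grown 16 h in SD at 28 °C and then 4 h with 25 mM 3-aminotriazole; GAL10-CYC1-LacZ (yPO1569) grown 16 h in SD, washed, then 4 h in galactose SG medium. Compounds at 0.6 mM. β-Gal activity read in glass-bead extracts normalized to Bradford protein; 1 unit = 1 µmol o-nitrophenol/min.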

Experiment [9] shares this target. Nature of the experiment: Inhibition of GCN5-dependent HIS3-LacZ reporter gene transcription measured as level of beta-galactosidase activity in Saccharomyces cerevisiae in presence of 3-aminotriazole. Type of experiment: functional.
The test system of experiment [10] is U-937. Nature of the experiment: Inhibition of HAT in human U937 cells at 50 uM. Type of experiment: functional. On the set-up: scale not given: the % may be the effect or the level left. A digest of the protocol: as §4
For experiment [11], the system named is Saccharomyces cerevisiae. Kind of experiment: Inhibition of growth of wild type Saccharomyces cerevisiae MK839 mutant at 0.6 mM. Type of experiment: functional, organism-based. The essentials:
as §1

Experiment [12] has as its system Saccharomyces cerevisiae. Nature of the experiment: Inhibition of growth of Saccharomyces cerevisiae spt20delta mutant at 0.6 mM. It is filed as functional, organism-based. The essentials: as §1
Experiment [13] concerns Saccharomyces cerevisiae. Nature of the experiment: Inhibition of growth of Saccharomyces cerevisiae F221A mutant at 0.6 mM. Type of experiment: functional, organism-based. The essentials:
as §1

Experiment [14] has as its system Saccharomyces cerevisiae. Kind of experiment: Inhibition of GCN5-independent GAL10-CYC1-LacZ reporter gene transcription measured as level of beta-galactosidase activity in Saccharomyces cerevisiae. Type of experiment: functional, organism-based. The essentials: as §5
Experiment [15] concerns Saccharomyces cerevisiae. Nature of the experiment: Inhibition of growth of Saccharomyces cerevisiae E173H mutant at 0.6 mM. It is filed as functional, organism-based. A digest of the protocol:
as §1

For experiment [16], the system named is U-937. Nature of the experiment: Inhibition of H3 histone acetylation in human U937 cells at 100 uM. Type of experiment: functional, cell-based. The essentials: (§6)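 SAHA 5 µM pretreatment of U937 cells for 2 h, then wash and 4 h with vehicle or 100 µM compound. Acetyl-H3 and acetyl-α-tubulin detected by Western blot (50 µg total protein for tubulin, total ERKs as loading control).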

The subject of experiment [17] is U-937. Kind of experiment: Inhibition of alpha-tubulin acetylation in human U937 cells at 100 uM. It is filed as functional, cell-based. A digest of the protocol:
as §6

In experiment [18] the test system is U-937. Kind of experiment: Inhibition of HAT in human U937 cells at 25 uM. On the set-up: scale not given: the % may be the effect or the level left. Type of experiment: functional. The essentials:
as §4

In experiment [19] the test system is U-937. Kind of experiment: Cell cycle arrest at G1 phase in human U937 cells at 1 mM after 24 hrs. Type of experiment: functional, cell-based. The essentials: (§7)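 U937 cells in RPMI with 10% FBS and antibiotics, held at 200 000 cells/mL, treated 24 h at 1 mM (DMSO stock). Cell cycle: 2.5 × 10^5 cells in hypotonic buffer with propidium iodide and RNase A, 30 min dark, flow cytometry; three experiments. Apoptosis: Annexin V/propidium iodide double staining by FACS.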

Experiment [20] concerns Saccharomyces cerevisiae. Kind of experiment: Inhibition of Saccharomyces cerevisiae H3 histone acetylation at 0.6 mM. It is filed as functional, organism-based. A digest of the protocol:
as §2

Experiment [21] relates to U-937. Nature of the experiment: Inhibition of H3 histone acetylation in human U937 cells at 2.5 mM. It is filed as functional, cell-based. The essentials: as §3
The subject of experiment [22] is U-937. Kind of experiment: Induction of apoptosis in human U937 cells at 1 mM after 24 hrs. Type of experiment: functional. The essentials: as §7
Experiment [23] concerns Saccharomyces cerevisiae. Kind of experiment: Inhibition of Saccharomyces cerevisiae H3 histone acetylation at 1 mM. It is filed as functional, organism-based. The essentials: as §2

Sequence of Histone acetyltransferase GCN5 (Saccharomyces cerevisiae S288c) (Q03330 whole entry): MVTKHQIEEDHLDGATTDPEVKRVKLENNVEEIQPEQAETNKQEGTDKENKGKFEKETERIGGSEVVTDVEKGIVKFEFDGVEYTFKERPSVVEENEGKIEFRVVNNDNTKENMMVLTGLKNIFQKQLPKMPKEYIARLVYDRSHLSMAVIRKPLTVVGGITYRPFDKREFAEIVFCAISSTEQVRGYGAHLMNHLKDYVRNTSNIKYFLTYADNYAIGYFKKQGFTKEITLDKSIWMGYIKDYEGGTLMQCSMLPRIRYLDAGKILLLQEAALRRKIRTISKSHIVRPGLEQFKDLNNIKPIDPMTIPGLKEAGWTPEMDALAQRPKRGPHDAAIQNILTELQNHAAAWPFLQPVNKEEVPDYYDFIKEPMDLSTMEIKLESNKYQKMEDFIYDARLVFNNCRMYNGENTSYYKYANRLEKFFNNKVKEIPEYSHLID

Take `CCOC(=O)c1cnc2ccccc2c1`: the outcome (in the experiment on Saccharomyces cerevisiae [1]; in experiment [2]; in the experiment with Saccharomyces cerevisiae [3]; with U-937 [4]; in the experiment with Saccharomyces cerevisiae [6]; in experiment [8]) was Active. Also, the result in experiment [9] was Active. Moreover, the Activity in the experiment with U-937 [5] was found to be 14%; in the experiment with U-937 [7] it was 25%.
As for `CCOC(=O)c1ccc2ccccc2c1`, the result in experiment [2] was inactive.
For the compound `COc1cc(/C=C/C(=O)CC(=O)/C=C/c2ccc(O)c(OC)c2)ccc1O` [CURCUMIN], the Activity in the experiment on U-937 [10] turned out to be 17.5%.
On to `CCOC(=O)c1cccnc1C`, for which the outcome (in experiment [2]; in the experiment on Saccharomyces cerevisiae [11]; with Saccharomyces cerevisiae [6]; in [8]; in the experiment on Saccharomyces cerevisiae [12]; with Saccharomyces cerevisiae [13]) was inactive. In addition, the outcome (with Saccharomyces cerevisiae [14]; in experiment [9]; in the experiment on Saccharomyces cerevisiae [15]) was inactive.
`NC(=O)c1cnc2ccccc2c1`: the result in experiment [2] was inactive.
As for `Cc1ccc2ccccc2n1`, the outcome in [2] was inactive.
As for `CCOC(=O)c1c(C)nc2ccccc2c1O`, in experiment [2], the outcome was inactive.
For the compound `C=C1C(=O)O[C@H](CCC)[C@H]1C(=O)O`, the Activity in the experiment with U-937 [10] turned out to be 44%.
`C=CC/C=C\C/C=C\CCCCCCCc1cccc(O)c1C(=O)O` [ANACARDIC ACID] yielded an Activity in the experiment with U-937 [10] of 15%.
`O=C(O)c1cnc2ccccc2c1`: the outcome in experiment [2] was inactive.
`CCCCCc1nc2ccccc2c(O)c1C(=O)O`: the outcome in the experiment with U-937 [16] and with U-937 [17] was Active. In addition, the Activity was found to be 30% in the experiment on U-937 [10] and 24% with U-937 [18].
On to `CCOC(=O)c1cc2ccccc2nc1C`, for which the result (with Saccharomyces cerevisiae [1]; in the experiment on U-937 [4]; with U-937 [19]; with Saccharomyces cerevisiae [20]; in the experiment with U-937 [21]; in [8]) was Active. Moreover, the outcome (in experiment [9]; in the experiment on Saccharomyces cerevisiae [23]) was Active. Further, the Activity with U-937 [5] was found to be 8.8%; in the experiment with U-937 [7], 32%; in the experiment with U-937 [22], 27%. Moreover, the outcome in the experiment on Saccharomyces cerevisiae [6] and in the experiment with Saccharomyces cerevisiae [14] was inactive.
